High-throughput results: PubChem, several laboratories
14-3-3 Bad PPI: inhibitors of 14-3-3 zeta/Bad binding, primary screen, biochemical, TR-FRET, bovine 14-3-3 zeta; hit rate 0.71% among 220,000; 14-3-3 protein zeta/delta (Bos taurus), P63103; TR-FRET 14-3-3zeta/Dy647-pBad peptide displacement, 1 h; AID 781, 2007; inhibition, % at 21.7 µM;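 active means inhibition above about 70%, limit read from the data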
RBBP9 inhibitor: human RBBP9 inhibitors, primary screen, biochemical, fluorescence polarization, FP-Rh probe, HTS. recombinant RBBP9. Serine hydrolase RBBP9 (Homo sapiens), O75884. AID 1515, 2009. inhibition, % at 7.94 µM. hit rate 0.2% among 220,000;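 active means inhibition above the campaign mean of all tested compounds plus 3 SD, cut at about 14% in these data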
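Measured by – fluorescence polarization · Test system – RBBP9 protein · Input – 2.5 µM RBBP9 dispensing solution, before mixing · Measure – percent inhibition from mP, scaled between DMSO and no-protein wells · Benchmarks – DMSO-treated enzyme wells and wells lacking RBBP9 · Times – preincubation 30 min plus labeling 45 min at 25 °C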
eIF4E 4G PPI: eIF4E–eIF4G protein interaction inhibitors, primary screen, biochemical, uHTS, TR-FRET, eIF4GI fragment; Eukaryotic translation initiation factor 4E (Mus musculus) + Eukaryotic translation …; TR-FRET eIF4E-eIF4GI(517-606) binding, 2 h; inhibition, % at 21.7 µM; hit rate 0.37% among 220,000; AID 782, 2007;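 active means inhibition above about 30%, limit read from the data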
PKD1 inh: inhibitors of human PKD1 kinase, biochemical, fluorescence polarization; Serine/threonine-protein kinase D1 (Homo sapiens), Q15139; PKD1 kinase fluorescence polarization assay; inhibition, % (test concentration not listed); hit rate 0.056% among 200,000; AID 797, 2007
Target sequence (Q15139 whole entry, looked up): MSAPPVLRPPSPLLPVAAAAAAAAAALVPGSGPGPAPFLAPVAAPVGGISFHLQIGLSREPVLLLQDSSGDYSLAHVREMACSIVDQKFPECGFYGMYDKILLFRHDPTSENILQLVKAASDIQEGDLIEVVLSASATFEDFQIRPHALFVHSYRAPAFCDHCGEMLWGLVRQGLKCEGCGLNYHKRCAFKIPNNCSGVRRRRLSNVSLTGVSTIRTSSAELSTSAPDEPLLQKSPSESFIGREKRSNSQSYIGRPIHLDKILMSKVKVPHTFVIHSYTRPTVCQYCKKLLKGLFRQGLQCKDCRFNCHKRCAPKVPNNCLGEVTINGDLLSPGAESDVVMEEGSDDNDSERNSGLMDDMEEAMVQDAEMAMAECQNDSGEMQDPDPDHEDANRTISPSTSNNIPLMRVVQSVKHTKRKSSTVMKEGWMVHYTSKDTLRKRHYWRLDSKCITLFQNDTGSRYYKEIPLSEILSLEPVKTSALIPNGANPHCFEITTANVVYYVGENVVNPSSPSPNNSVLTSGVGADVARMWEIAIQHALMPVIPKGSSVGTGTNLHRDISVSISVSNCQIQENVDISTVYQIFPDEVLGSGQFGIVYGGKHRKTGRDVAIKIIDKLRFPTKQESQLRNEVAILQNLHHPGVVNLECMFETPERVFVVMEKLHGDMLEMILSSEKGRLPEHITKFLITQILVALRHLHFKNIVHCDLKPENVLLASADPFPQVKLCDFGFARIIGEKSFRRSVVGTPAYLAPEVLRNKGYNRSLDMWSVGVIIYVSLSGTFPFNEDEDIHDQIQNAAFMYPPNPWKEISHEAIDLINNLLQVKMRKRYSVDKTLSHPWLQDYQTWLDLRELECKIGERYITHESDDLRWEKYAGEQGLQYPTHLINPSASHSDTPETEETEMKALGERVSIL
EBV gp42 block: Epstein-Barr virus gp42 inhibitors, primary screen, biochemical, uHTS, fluorescence polarization; Glycoprotein 42 (Epstein-Barr virus (strain AG876)), Q1HVG2; Fluorescence polarization binding assay, mP read-out; inhibition, % (tested at 21.74 µM); hit rate 0.42% among 220,000; AID 1085, 2008
Hits are given with their value; i = inactive; nt = no result shown; ! = not active in a repeat; [ ] = remark or other dose. Hits are enriched below; roughly 1.6% of the tested compounds scored in any of these assays. Unless noted, no stated cut-off is given here; in the data, active means inhibition above about 50%; inactive means the rest.

SMILES	14-3-3 Bad PPI	RBBP9 inhibitor	eIF4E 4G PPI	PKD1 inh	EBV gp42 block
CC(C)(O)[C@H]1O[C@H]2CC[C@@]3(C)[C@@](O)(CC[C@H]4Cc5c([nH]c6ccccc56)[C@@]43C)C2=CC1=O	i	i	i	i	53
C=C1C2C[C@H](O)C(C)(C)[C@@]2(O)[C@H](O)C[C@]23C[C@@](C)(O)[C@H](CC[C@H]12)[C@H]3OC(C)=O (stereo partly specified)	93[fluorescence artefact?]	i	i	i	i
CC1=NN(c2ccccc2)C(=O)C1/C=C1/C(=O)NC(=O)N(c2cc(C)cc(C)c2)C1=O (stereo unspecified)	75	i	i	i	i
COc1ccc(CCNC(=O)c2c(N)n(CCN3CCOCC3)c3nc4ccccc4nc23)cc1	i	i	i	i	i
CCc1ccc(-n2c(O)c(C(C)=O)c(=O)[nH]c2=O)cc1 (tested in a mixture with another compound)	i	i	i	nt	i
Cc1cc(C)cc(-n2c(O)c(C=Nc3ccc(N4CCOCC4)cc3)c(=O)[nH]c2=S)c1	i	i	i	i	58
COc1cccc(CN2CCCCC2c2cccnc2)c1 (stereo unspecified)	81	i	i	i	i
O=C(Cc1ccccc1)N1CCN(Cc2ccc([N+](=O)[O-])cc2)CC1	i	i	i	i	i
N#CC(C#N)=Cc1ccc(-c2ccccc2)o1	i	i	i	i	i
Cc1ccnc(-n2c(C)nc3ccccc3c2=O)c1	i	i	i	i	i
CC(C)CCCn1c(O)c(/C=C2/C=CC=N2)c(=O)[nH]c1=O	i	i	i	i	i
O=C(O)c1cccc2c1NC(c1cccc([N+](=O)[O-])c1)C1CC(Sc3ccccc3[N+](=O)[O-])C(Cl)C21 (stereo unspecified)	i	i	35	i	i
COC(=O)C(O)(c1ccc(NC(=O)c2ccccc2)cc1)C(F)(F)F (stereo unspecified)	i	i	i	nt	i
CCC(CC)N1CCN(C(=O)Cc2ccccc2)CC1	71	i	i	i	i
COc1cc(CN2CCN(C(=O)COc3ccccc3)CC2)cc(OC)c1OC	78	i	i	i	i
O=C1NC(=O)C2=Cc3ccc(O)cc3OC2(O)N1 (stereo unspecified)	i	i	i	i	90
Cc1cccc(N2C(=O)NC(=O)/C(=C/c3cc4c(cc3[N+](=O)[O-])OCO4)C2=O)c1	i	i	i	i	83
Fc1ccccc1N1CCN(Cc2ccc3c(c2)OCO3)CC1	77	i	i	i	i
Cn1c(O)c(C(c2ccccn2)c2c(O)n(C)c(=S)[nH]c2=O)c(=O)[nH]c1=S	77	i	i	i	i
COC(=O)CCCCC1SCC(NC(=O)c2ccccc2)C1Cl (stereo unspecified)	i	i	i	i	53
COc1cccc(NC(=O)N2CCC3(CC2)OCCO3)c1	i	i	i	i	i
CC(C)[N+]12CCC(CC1)C(C(O)(c1ccccc1)c1ccccc1)C2 (stereo unspecified)	i	i	i	nt	i
CCN(CC)CCNCC(=O)Nc1ccc(Cl)cc1C(=O)c1ccccc1	86	i	i	i	i
CN(C)CP(=O)(O)CN(C)C=O	91	i	i	i	i
CCCCn1c(O)c(C(=O)/C=C/c2c[nH]c3ccccc23)c(=O)[nH]c1=O	i	i	i	nt	i
SMILES	14-3-3 Bad PPI	RBBP9 inhibitor	eIF4E 4G PPI	PKD1 inh	EBV gp42 block
CCCCC(=O)N/N=C/c1c(O)n(-c2cccc3ccccc23)c(=O)[nH]c1=O	i	i	i	nt	i
O=c1[nH]c(=S)n(-c2ccc(Br)cc2)c(O)c1C=Nc1ccc(N2CCOCC2)cc1	i	i	i	i	86
CN1C(=O)C(Cc2c[nH]c3ccccc23)C(=O)N(C)C1=O	i	i	i	i	104
COCCNC(=O)c1ccc(N2CC3CC(C2)c2cccc(=O)n2C3)c([N+](=O)[O-])c1 (stereo unspecified)	i	i	i	i	i
O=c1[nH]c(=S)n(-c2ccccc2F)c(O)c1C=Nc1ccc(N2CCOCC2)cc1	i	i	i	i	i
N#CC(C#N)=Cc1ccc(-c2ccccc2F)o1	i	i	i	i	101
COC(=O)c1ccc(CN2CCN(Cc3ccccc3)CC2)cc1	76	i	i	i	i
C=CCn1c(O)c(C(CC)=Nc2ccc(N(C)C)cc2)c(=O)[nH]c1=O	i	i	i	nt	i
C=CCn1c(O)c(/C(C)=N/N2CCN(C)CC2)c(=O)[nH]c1=O	i	i	i	nt	i
Cc1ccccc1C(=O)NC(Oc1ccccc1)C(Cl)(Cl)Cl (stereo unspecified)	i	i	i	i	i
O=C1NC(=O)C(=Cc2ccc(-c3cc(Cl)ccc3[N+](=O)[O-])o2)C(=O)N1	79	i	i	i	i
CC1=CC(=O)NP(=O)(Oc2ccc3ccccc3c2)N1 (stereo unspecified)	i	i	81	i	i
O=C1NC(=O)N(CCNc2ncc(C(F)(F)F)cc2Cl)C(=O)C1Cc1ccc(Cl)cc1 (stereo unspecified)	i	i	i	i	i
O=C(COC(=O)Cc1ccccc1)Nc1cccnc1Cl	i	i	i	i	i
O=C(COc1ccccc1)N1CCN(Cc2c[nH]c3ccccc23)CC1	81	i	i	i	i
Cc1cccc(N2CCc3c2nc2ccccc2c3N)c1	78![fluorescence artefact?]	i	94![fluorescence artefact?]	i	i
O=C(CSC1c2ccccc2-c2ccccc21)N/N=C/c1ccccc1O	i	i	i	i	i
CSc1ncc(/C=C2/C(=O)NC(=O)N(c3ccc(Cl)cc3)C2=O)cn1	i	i	i	i	i
O=C(Cc1ccccc1)OCCNC(=O)c1cccnc1	71	i	i	i	i
OC1/C(=C/c2ccccc2C(F)(F)F)N2CCC1CC2 (stereo unspecified)	i	i	i	i	i
COc1ccccc1CN1CCN(C(=O)COc2cccc(C)c2)CC1	i	i	i	i	i
Cc1nc(SCc2c(Cl)cccc2Cl)nc(OC(=O)N(C)C)c1C	i	i	i	nt	i
COc1ccc(CN2CCCCC2c2cccnc2)cc1C (stereo unspecified)	i	i	i	i	i
CCCC(=O)NC(Oc1ccc(C(C)=O)cc1)C(Cl)(Cl)Cl (stereo unspecified)	i	i	i	i	63
Cc1cc2c(C(C)C)c(O)c(O)c(C=O)c2c(O)c1-c1c(C)cc2c(C(C)C)c(O)c(O)c(C=O)c2c1O	82[fluorescence artefact?]	i	33[fluorescence artefact?]	i	i
Nc1c(C(=O)NCCc2ccccc2)c2nc3ccccc3nc2n1CCN1CCOCC1	76[fluorescence artefact?]	i	i	i	i
